Rev-erbA mod: modulators of Rev-erb alpha DNA binding, primary screen, biochemical, FITC-DNA, fluorescence polarization, uHTS | 370,000 compounds, 0.79% hits | Rev-erbα–FITC-DNA binding, 90 min | activity, % at 10 µM;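 active = activity above about 14%, limit read from the data; passing the limit was not always enough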;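 also: 0% = DMSO wells with 35 nM protein and 100% = DMSO wells with 750 nM protein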
Target sequence (P20393 whole entry, looked up): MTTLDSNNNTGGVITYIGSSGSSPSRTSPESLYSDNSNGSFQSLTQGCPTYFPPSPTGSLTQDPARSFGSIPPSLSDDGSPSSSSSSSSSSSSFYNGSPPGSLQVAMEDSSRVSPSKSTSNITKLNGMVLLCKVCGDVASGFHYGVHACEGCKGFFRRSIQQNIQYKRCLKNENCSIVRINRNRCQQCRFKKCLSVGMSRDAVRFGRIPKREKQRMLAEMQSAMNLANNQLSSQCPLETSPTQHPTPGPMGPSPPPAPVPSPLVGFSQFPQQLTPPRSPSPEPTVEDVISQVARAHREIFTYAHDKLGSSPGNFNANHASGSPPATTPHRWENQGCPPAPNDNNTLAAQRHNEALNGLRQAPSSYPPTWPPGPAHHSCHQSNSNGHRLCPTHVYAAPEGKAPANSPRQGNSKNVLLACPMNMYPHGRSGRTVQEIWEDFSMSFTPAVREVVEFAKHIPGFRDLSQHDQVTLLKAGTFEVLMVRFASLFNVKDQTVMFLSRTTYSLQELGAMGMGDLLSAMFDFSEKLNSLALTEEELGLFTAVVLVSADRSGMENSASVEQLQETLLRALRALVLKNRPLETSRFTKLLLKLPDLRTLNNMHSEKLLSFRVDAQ
NR2E3 ag-1: inhibitors of NR2E3-RetCOR corepressor binding, primary screen, NR2E3 agonist project, biochemical, TR-FRET, GST-NR2E3, biotin-RetCOR; Photoreceptor-specific nuclear receptor (Homo sapiens), Q9Y5X4; 1536-well; inhibition of corepressor binding, % at 4.78 µM; 320,000 compounds, 0.12% hits; AID 2300, 2010;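 active = percent inhibition above the cutoff of mean plus 3 SD of all tested compounds, set per screening campaign, cut at about 20% in these data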;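 also: 0% = DMSO wells and 100% = biotin wells as full block of FRET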
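Assay system: NR2E3–RetCOR corepressor complex. Quantity: 1.35 nM GST-NR2E3. Buffer or medium: pH 7.5 Tris-based buffer. Reagent: biotinylated RetCOR corepressor at 7 nM final. Schedule: 5 h at 4 °C. Detection: TR-FRET, emission read at 617 and 671 nm. Replicates: one well per compound, singlicate testing.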
NR2E3 ag-2: NR2E3 agonists in two-hybrid cells, primary screen, cell-based, luminescence, CHO-S, Gal4-NCOR/VP16-NR2E3 | 360,000 compounds, 0.35% hits | inhibition of corepressor binding, % at 3.98 µM | Photoreceptor-specific nuclear receptor (Homo sapiens), Q9Y5X4 | luciferase;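 active = inhibition above the mean of all tested compounds plus 3 SD, cut at about 70% in these data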;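 also: 0% = DMSO with NR2E3 transfected cells and 100% = cells lacking NR2E3 construct; higher means lower luciferase signal from less NR2E3 corepressor binding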
PG9 binder: binders of HIV-1 gp120 antibody PG9, primary screen, biochemical, TR-FRET; inhibition, % at 6.7 µM; HIV-1 gp120 / PG9 antibody interaction; AID 624416, 2012; 360,000 compounds, 0.43% hits; TR-FRET gp120-PG9 antibody binding; in the data active = inhibition above about 8.5%
NR2E3 ag confirm: NR2E3 agonist confirmation in cells, cell-based, luminescence, CHO-S two-hybrid | shares compounds with NR2E3 ag-2 | CHO-S mammalian two-hybrid NR2E3-NCOR, luciferase luminescence | inhibition, % at 3.98 µM | 2,300 compounds, 51% hits | AID 624378, 2012;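 active = average inhibition above a cutoff equal to the mean inhibition of all tested compounds plus one SD, cut at about 70% in these data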;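 also: 0% = DMSO in NR2E3 cells and 100% = DMSO in cells lacking NR2E3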
VP16 counter: GAL4-VP16 reporter modulators, confirmation, counter-screen for NR2E3 agonist project, cell-based, luminescence, CHO-S, high throughput; shares compounds with NR2E3 ag-2; CHO-S GAL4-VP16 luciferase reporter; inhibition, % at 3.98 µM; 2,300 compounds, 29% hits; AID 624379, 2012;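 active = mean inhibition above a cutoff equal to the average over all tested compounds plus one standard deviation, cut at about 70% in these data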;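 also: luciferase from a UAS reporter driven by GAL4-VP16 transactivation; 0% = DMSO with VP16-transfected cells and 100% = DMSO with cells lacking VP16; higher means less reporter light so more repression of VP16 activity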
The depositor's hits bear a star; nt = no result shown. Rows were chosen to be rich in hits. Some 1.5% of all compounds tested hit in one or more screens of this group.

SMILES | Rev-erbA mod | NR2E3 ag-1 | NR2E3 ag-2 | PG9 binder | NR2E3 ag confirm | VP16 counter
Cn1cccc1C(=O)N1CCN(S(=O)(=O)c2cccs2)CC1 | 3.0 | nt | nt | nt | nt | nt
C[C@@H](NC(=O)c1ncn2c1c(=O)[nH]c1cccnc12)c1ccccc1 | 0.1 | nt | -12.9 | 0.1 | nt | nt
CC(=O)O[C@]1(C(C)=O)CCC2C3C=C(C)C4=CC(=O)CCC4(C)C3CCC21C (stereo not given in full) | -3.6 | nt | nt | nt | nt | nt
Cn1nnnc1Sc1ncnc2scc(-c3cccc(F)c3)c12 | -0.8 | 3.2 | 47.9 | 1.6 | 9.2 | 30.0
O=C(COC(=O)c1cc([N+](=O)[O-])ccc1N1CCOCC1)Nc1ccc(Cl)cn1 | 7.8 | -1.1 | 78.3* | -1.7 | 82.1* | 27.6
C#CCOCCOCCOCCNc1nc(N2CCN(C(=O)[C@H](CCCCN)n3cc([C@@H](N)C(C)CC)nn3)CC2)nc(N2CCN(C(=O)[C@H](CCCCN)n3cc([C@@H](N)C(C)CC)nn3)CC2)n1 (stereo not given in full) | 3.1 | nt | nt | nt | nt | nt
N#CCC[C@H]1CC[C@]2(CCCN(Cc3cccc4ccccc34)C2)O1 | 3.0 | nt | nt | nt | nt | nt
Cc1cc(OCC(=O)NCc2cccnc2)c2c(C)c(C)c(=O)oc2c1 | -4.8 | 1.4 | -9.7 | 0.3 | nt | nt
COC(=O)[C@]12C[C@H](CC(=O)N3CCCC3)C(=O)N(Cc3ccc(Cl)cc3Cl)C1=C[C@H](C(C)(C)C)O[C@@H]2C | 1.3 | nt | nt | nt | nt | nt
Cc1ccc(NC(=O)CSc2nc3ccccc3c(=O)[nH]2)cc1[N+](=O)[O-] | 11.6 | nt | 56.0 | 0.2 | 45.9 | 59.7
Nc1nc2ncccc2cc1C(=O)C1=C(c2ccccc2)Cc2ccccc21 | -1.5 | nt | nt | nt | nt | nt
Cc1ccc(Nc2c(-c3ccccn3)nc3ccc(C)cn23)cc1 | -0.7 | -1.9 | 56.3 | -1.5 | 97.2* | 61.2
COc1cc(NC(=O)COc2cc(O)c3c(c2)OC(C)(C)CC3=O)cc(OC)c1OC | 9.6 | -1.3 | 82.3* | -1.5 | 58.9 | 84.1*
Cc1cc(C)nc(SCC(=O)Nc2ccc(N3CCOCC3)c(Cl)c2)n1 | -3.8 | 2.2 | 73.7* | -0.3 | 88.6* | 79.2*
CC(C)(C)c1ccc(C(=O)O/N=C(\N)c2ccccc2)cc1 | 0.8 | 1.8 | 81.2* | -1.1 | 78.5* | 73.5*
CC(=O)N1c2ccc(S(=O)(=O)N3CCC(C(=O)N4CCN(c5cccc(C(F)(F)F)c5)CC4)CC3)cc2CC1C (stereo not given) | 5.7 | -1.2 | 99.2* | -1.5 | 88.6* | 75.8*
CCC(=O)NC(c1cccs1)c1cc([N+](=O)[O-])c2cccnc2c1O (stereo not given) | 4.9 | 0.3 | 62.5 | 0.5 | 93.7* | 51.5
OC(c1ccccc1)(c1ccccc1)C1CCN(CCCOc2cccc(F)c2)CC1 | -1.5 | nt | nt | 0.3 | nt | nt
Cc1[nH]c2ccccc2c(=O)c1C(=O)/C=C/c1ccccc1 | 1.6 | -4.4 | 64.8 | -0.4 | 29.6 | 60.1
COC(=O)c1cc(CSc2nnc(NC3CCCCC3)s2)oc1C | -5.1 | 0.8 | 57.5 | -1.1 | 60.2 | 57.6
CC(=O)NC(c1cccs1)c1cc([N+](=O)[O-])c2cccnc2c1O (stereo not given) | -1.2 | 1.5 | 80.6* | -0.3 | 97.6* | 54.5
CC(C)(C)C(=O)Nc1ccc(N=Nc2ccccc2)cc1 | 4.0 | 1.1 | 55.9 | 0.1 | 25.8 | -22.8
C[C@]12CCC3c4ccc(O)cc4CCC3C1CC[C@@H]2OC(=O)CCC1CCCC1 (stereo not given in full) | 4.4 | nt | nt | nt | nt | nt
O=C(C1=C(O)C(=O)N(Cc2ccco2)C1c1cccs1)c1cccs1 (stereo not given) | 21.5 | 9.9 | 13.2 | 2.8 | nt | nt
Cc1ccnc2c1ccc1c(C)ccnc12 | nt | 2.1 | 78.2* | nt | 43.1 | 9.7

Screening results: PubChem BioAssay, several laboratories
